Measured values from ChEMBL document CHEMBL1157459 (J Med Chem, 2008).
Activity calls are given as the source filed them. The calls are words filed in the database; no cut-off is given here.

How the values were obtained:
[1] = target: T1, Gamma-aminobutyric acid type B receptor subunit 1 (Homo sapiens, UniProt Q9UBS5); assay: Activity at human GABAb 1A/2 receptor expressed in Xenopus oocytes assessed as whole cell current production at 600 uM by two electrode voltage clamp method; format: cell-based; details: Oocyte
[2] = target: T2, Gamma-aminobutyric acid receptor subunit rho-1 (Homo sapiens, UniProt P24046); assay: Antagonist activity at human GABAc Rho1 receptor expressed in Xenopus oocytes assessed as whole cell current production by two electrode voltage clamp method; format: functional, cell-based, Oocyte; details: for Kb: Oocyte
[3] = target: T3, GABA-A receptor; agonist GABA site (Homo sapiens) (UniProt P14867+P47870+P28472+P48169+P34903+P18505+P47869+P31644+Q16445); assay: Activity at human alpha-1-beta-2-gamma-2L GABAA receptor expressed in Xenopus oocytes assessed as inhibition of current production at 600 uM by two electrode voltage clamp method relative to GABA; format: cell-based; details: Oocyte
[4] = target: T2, Gamma-aminobutyric acid receptor subunit rho-1; assay: Antagonist activity at human GABAc Rho1 receptor expressed in Xenopus oocytes assessed as whole cell current production at 600 uM by two electrode voltage clamp method; format: functional, cell-based; details: Oocyte
[5] = target: T2, Gamma-aminobutyric acid receptor subunit rho-1; assay: Agonist activity at human GABAc Rho1 receptor expressed in Xenopus oocytes assessed as whole cell current production by two electrode voltage clamp method; format: functional, cell-based, Oocyte
[6] = target: T1, Gamma-aminobutyric acid type B receptor subunit 1; assay: Agonist activity at human GABAb 1A/2 receptor expressed in Xenopus oocytes assessed as whole cell current production by two electrode voltage clamp method; format: functional, cell-based, Oocyte
[7] = target: T1, Gamma-aminobutyric acid type B receptor subunit 1; assay: Intrinsic activity at human GABAb 1A/2 receptor expressed in Xenopus oocytes assessed as maximum whole cell current production by two electrode voltage clamp method relative to GABA; format: cell-based; details: Oocyte
In short: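 Human GABA-B(1A/2) receptors expressed from cRNA (50 ng/50 nL) in Xenopus oocytes held 1-5 days at 18 °C. Voltage clamp at -60 mV in high-K+ buffer (45 mM KCl, 45 mM NaCl, 1 mM MgCl2, 1.8 mM CaCl2, 5 mM HEPES). Responses normalised to the maximal response to 600 µM GABA. Imax and EC50 taken from concentration-response fits. Mean ± SEM, n = 3-5 oocytes.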

[8] = target: T3, GABA-A receptor; agonist GABA site (Homo sapiens); assay: Agonist activity at human alpha-1-beta-2-gamma-2L GABAA receptor expressed in Xenopus oocytes assessed as inhibition of current production by two electrode voltage clamp method; format: functional, cell-based; details: Oocyte

T2 sequence (P24046 whole entry): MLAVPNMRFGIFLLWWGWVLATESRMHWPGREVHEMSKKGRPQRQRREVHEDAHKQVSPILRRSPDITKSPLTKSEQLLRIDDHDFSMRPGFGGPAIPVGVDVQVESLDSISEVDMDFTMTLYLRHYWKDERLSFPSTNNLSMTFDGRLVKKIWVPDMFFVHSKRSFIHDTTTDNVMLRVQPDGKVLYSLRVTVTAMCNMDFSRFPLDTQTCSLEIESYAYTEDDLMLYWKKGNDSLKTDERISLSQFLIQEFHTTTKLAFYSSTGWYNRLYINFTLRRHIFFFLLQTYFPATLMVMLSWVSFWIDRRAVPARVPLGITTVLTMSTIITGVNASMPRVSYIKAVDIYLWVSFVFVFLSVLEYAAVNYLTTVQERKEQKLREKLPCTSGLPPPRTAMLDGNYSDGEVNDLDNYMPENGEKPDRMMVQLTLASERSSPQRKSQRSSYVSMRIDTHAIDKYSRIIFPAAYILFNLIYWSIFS
T1 sequence (Q9UBS5 whole entry): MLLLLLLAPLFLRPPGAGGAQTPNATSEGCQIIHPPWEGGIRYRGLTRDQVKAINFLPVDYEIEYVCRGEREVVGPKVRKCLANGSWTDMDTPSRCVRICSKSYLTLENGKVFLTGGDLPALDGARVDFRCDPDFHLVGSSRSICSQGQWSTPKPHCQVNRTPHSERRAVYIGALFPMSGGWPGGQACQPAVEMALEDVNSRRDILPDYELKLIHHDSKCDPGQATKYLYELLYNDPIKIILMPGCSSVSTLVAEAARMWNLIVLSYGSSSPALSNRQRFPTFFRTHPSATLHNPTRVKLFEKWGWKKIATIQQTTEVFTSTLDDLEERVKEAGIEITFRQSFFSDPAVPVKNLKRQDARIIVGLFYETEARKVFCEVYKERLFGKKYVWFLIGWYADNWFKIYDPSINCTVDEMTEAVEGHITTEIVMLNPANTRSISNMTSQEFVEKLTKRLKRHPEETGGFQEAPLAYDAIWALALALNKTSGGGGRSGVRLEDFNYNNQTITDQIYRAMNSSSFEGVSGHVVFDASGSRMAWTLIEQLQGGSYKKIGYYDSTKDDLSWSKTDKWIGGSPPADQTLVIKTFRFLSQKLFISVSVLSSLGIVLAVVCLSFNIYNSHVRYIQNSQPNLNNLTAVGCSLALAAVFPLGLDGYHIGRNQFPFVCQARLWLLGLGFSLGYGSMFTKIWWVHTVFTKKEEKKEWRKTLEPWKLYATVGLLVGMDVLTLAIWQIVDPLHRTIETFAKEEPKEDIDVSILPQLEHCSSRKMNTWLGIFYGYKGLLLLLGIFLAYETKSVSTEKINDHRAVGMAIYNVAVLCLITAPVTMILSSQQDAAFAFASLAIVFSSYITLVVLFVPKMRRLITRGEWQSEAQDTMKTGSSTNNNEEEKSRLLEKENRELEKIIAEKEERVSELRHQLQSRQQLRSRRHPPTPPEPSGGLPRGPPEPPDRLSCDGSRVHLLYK

`CP(=O)(O)[C@H]1C[C@@H](N)C1` was tested, and the Activity [1] was “inactive” and the IC50 [2] was over 100 µM.
`CCCCP(=O)(O)C1=CC[C@H](N)C1` was tested, and the inhibition [3] was 24.2% and the Kb [2] was 4.97 µM.
With `NCC(=O)CCC(=O)O` [AMINOLEVULINIC ACID] the IC50 [2] was 12.9 µM.
With `CP(=O)(O)[C@]1(O)C[C@@H](N)C1` the Activity [1] was “inactive” and the Activity [4] was “inactive”.
In the case of `CC(C)P(=O)(O)C1=CCC(N)C1` (racemic), the inhibition [3] is reported as 8.8% and the Kb [2] is reported as 13.1 µM.
Compound `CP(=O)(O)/C=C\CN` has a Kb [2] of 38.9 µM.
Work on `CP(=O)(O)[C@@H]1CC[C@H](N)C1` yielded a Kb [2] of 1.1 µM.
`NC1CC=C(P(=O)(O)Cc2ccccc2)C1` (racemic) was tested, and the inhibition [3] was 64.1% and the Kb [2] was 48.6 µM.
For `NC[C@H]1C[C@@H]1C(=O)O`, the EC50 [5] was 59 µM.
With `CP(=O)(O)[C@@H]1CC[C@@H](N)C1` the Kb [2] was 6.6 µM.
With `CP(=O)(O)C1=CCC(N)C1` (racemic) the EC50 [6] was 51 µM, the Imax [7] was 56.4% and the inhibition [3] was 6.2%. The Kb [2] was 1.84 µM.
`Oc1noc2c1CCNC2` showed a Kb [2] of 32 µM.
In the case of `CP(=O)(O)C1=CC[C@H](N)C1`, the EC50 [6] is reported as 52.2 µM, the Imax [7] is reported as 75.9% and the inhibition [3] is reported as 4.1%. It also gave a Kb [2] of 0.78 µM.
Work on `CP(=O)(O)C1CCNCC1` yielded a Kb [2] of 6 µM.
In the case of `N[C@H]1CC=C(C(=O)O)C1` (stereo in doubt; 6), the ED50 [8] is reported as 1.1 µM and the Kb [2] is reported as 6 µM.
`O=C(O)Cc1c[nH]cn1` showed a Kb [2] of 1.7 µM.
In the case of `CP(=O)(O)[C@]1(O)C[C@H](N)C1`, the Activity [1] is reported as “inactive” and the Activity [4] is reported as “inactive”.
Work on `NCc1cc(=O)[nH]o1` [MUSCIMOL] yielded an EC50 [5] of 1.4 µM.
`NC[C@H]1C[C@H]1C(=O)O` showed an EC50 [5] of 40 µM.
`N[C@H]1CC=C(C(=O)O)C1` (stereo in doubt; (S-6)) was tested, and the Kb [2] was 6.1 µM.
Compound `NC/C=C/C(=O)O` [t-4-AMINOCROTONIC ACID (TACA)] has an EC50 [5] of 0.4 µM.
`CP(=O)(O)[C@H]1C[C@H](N)C1` was tested, and the Activity [1] was “inactive” and the IC50 [2] was over 100 µM.
With `NCCCCC(=O)O` the Kb [2] was 20 µM.
`CCCCP(=O)(O)C1=CCC(N)C1` (racemic) showed an inhibition [3] of 23.2% and a Kb [2] of 7.24 µM.
`CP(=O)(O)C1=CCNCC1` showed an EC50 [6] of 500 µM and a Kb [2] of 2.1 µM.
`CP(=O)(O)[C@H]1CC[C@@H](N)C1` gave a Kb [2] of 1.1 µM.
In the case of `NC[C@@H]1C[C@H]1C(=O)O`, the EC50 [5] is reported as 9 µM.
`CCP(=O)(O)C1=CCC(N)C1` (racemic) showed an inhibition [3] of 5.2% and a Kb [2] of 3.53 µM.
With `NC[C@@H]1C[C@@H]1C(=O)O` the IC50 [2] was over 800 µM.
For `O=[Se](O)C1CCNCC1`, the Kb [2] was 0.95 µM.
With `CCCCP(=O)(O)C1=CC[C@@H](N)C1` the Activity [3] was “inactive” and the Kb [2] was 59.3 µM.
With `CP(=O)(O)[C@H]1CC[C@H](N)C1` the Kb [2] was 6.6 µM.
In the case of `CP(=O)(O)C1=CC[C@@H](N)C1`, the EC50 [6] is reported as 71.9 µM, the Imax [7] is reported as 52.3% and the Activity [3] is reported as “inactive”. For the same compound, the Kb [2] was 18.9 µM.
